Screening data from PubChem.
procasp7 counter – counter-screen for procaspase-3 activators: activators of human procaspase-7. AID 463210. recombinant procaspase-7, Ac-DEVD-pNA absorbance 405 nm; D23A/D198A/D206A triple mutant, cannot self-cleave; scale: DMSO 0, 5 µM enzyme 100. P55210. activation, % at 8.5 µM. 330,000 tested, 0.093% active;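 active = percent activation above the screen-wide mean plus 3 SD, cut at about 25% in these data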
Target sequence (P55210 whole entry D23A/D198A/D206A): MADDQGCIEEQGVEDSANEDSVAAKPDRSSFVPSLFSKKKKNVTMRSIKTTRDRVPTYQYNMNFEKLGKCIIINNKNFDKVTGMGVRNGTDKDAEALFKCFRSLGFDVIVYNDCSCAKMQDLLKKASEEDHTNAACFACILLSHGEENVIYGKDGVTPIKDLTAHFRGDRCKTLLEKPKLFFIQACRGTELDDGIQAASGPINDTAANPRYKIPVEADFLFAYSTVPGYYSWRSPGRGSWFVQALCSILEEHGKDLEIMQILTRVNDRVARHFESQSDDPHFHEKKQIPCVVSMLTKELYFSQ
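Assay system – Uncleavable procaspase-7 mutant enzyme · Quantity – 2 µM procaspase-7 mutant as dispensed · Times – 1 h preincubation, 2 h reaction · Dosing – single nominal 8.5 µM compound dose, 0.8% DMSO final · Buffer or medium – Zinc-free 50 mM HEPES buffer, pH 7.4, with NaCl and Triton X-100 · Detection – Epi-absorbance of released pNA at 405 nm, two timepoints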
CHT block – inhibits the human high affinity choline transporter | B-score at 10 µM | CHT-expressing cells, membrane potential dye, choline response; active compounds read low | 310,000 tested, 0.86% active;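 active = B-score over 3 SD under the library average, and starting fluorescence ratio not unusually high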;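 also: choline stimulus applied at its EC90 after an EC20 pre-addition; B-score computed on integrated fluorescence ratio after choline addition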
CHT PAM – human CHT allosteric activation | Q9GZV3 | CHT-expressing cells, membrane potential dye, choline EC20; active compounds read high; LV-AA mutant CHT in HEK293 cells | B-score at 10 µM | 310,000 tested, 0.49% active | AID 488977;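 active = initial fluorescence not abnormally high and integrated response B-score, plate-corrected, over 3 SD above library mean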
procasp3 activ – activators of human procaspase-3; 330,000 tested, 0.11% active; recombinant procaspase-3 D3A, Ac-DEVD-pNA absorbance 405 nm; P42574; AID 463141; activation, % at 8.5 µM;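 active = activation above the mean of all tested compounds plus 3 SD, cut at about 21% in these data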;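 also: 0% = DMSO alone and 100% = DMSO wells spiked with extra 5 µM PC-3 D3A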
Target sequence (P42574 whole entry D9A/D28A/D175A): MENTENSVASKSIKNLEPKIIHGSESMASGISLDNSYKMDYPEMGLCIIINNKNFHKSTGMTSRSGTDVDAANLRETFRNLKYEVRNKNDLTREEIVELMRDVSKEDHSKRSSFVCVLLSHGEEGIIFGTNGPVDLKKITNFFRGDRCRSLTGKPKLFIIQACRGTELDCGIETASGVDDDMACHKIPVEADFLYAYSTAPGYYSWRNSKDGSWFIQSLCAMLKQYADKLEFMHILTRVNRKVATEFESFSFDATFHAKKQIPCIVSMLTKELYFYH
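material = Procaspase-3 D3A mutant | probe or stimulus = Ac-DEVD-pNA | compound = single dose, 8.5 µM nominal compound, 0.8% DMSO | timing = 1 h preincubation, 2 h reaction | measured by = 405 nm absorbance of p-nitroaniline, reads at 0 and 120 min | benchmarks = DMSO-only low control, 5 µM PC-3 D3A high control | repeats = singlicate, each compound tested once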
CHT inh conf – confirmation of human choline transporter CHT inhibitors; shares compounds with CHT block; CHT-expressing cells, choline membrane potential dye; LV-to-AA substituted CHT, HEK293 cells; CHT activity remaining % of control (active compounds read low), % at 10 µM; 2,400 tested, 70% active;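 active = choline transporter activity left, mean of duplicates at 10 µM, below buffer-only control mean minus 3 SD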;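 also: depolarization triggered by choline at its EC90 following an EC20 pre-addition; 0% = hemicholinium-3 full block and 100% = buffer-only control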
HEK293 CHT ctr – activity in parental HEK293 cells lacking CHT | shares compounds with CHT block | membrane potential dye, choline response; active = decrease or increase beyond buffer ±3SD | membrane potential ratio readout (active if shifted either direction beyond buffer ±3SD; no single direction) at 10 µM | 2,400 tested, 4% active | AID 493222;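 also: parental cells lack the transporter so any hit is non-specific; ratio is peak minus trough fluorescence over baseline after EC90 choline challenge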
CHT act confirm – human CHT activation, confirmatory screen; activation, % at 10 µM; shares compounds with CHT PAM; 2,500 tested, 91% active; CHT-expressing cells, membrane potential dye fluorescence (FDSS); % of choline EC20–EC90 response window; HEK293 expressing CHT LV-AA mutant; choline added at its EC20; AID 504833;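 active = primary screen active, with duplicate mean activation above negative control mean plus 3 SD, cut at about 11% in these data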
HEK293 MP dye – activity in parental HEK293 cells lacking CHT. 2,500 tested, 62% active. ratio readout change at 10 µM, hits read low. shares compounds with CHT PAM. membrane potential dye fluorescence (FDSS); measured after EC20 choline addition. AID 623908;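 active = duplicate-averaged ratio beyond 3 SD from buffer wells, up or down, though filed actives are nearly all decreases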
Numbers without * were called inactive; i = inactive; . = no result given. The list is not random: actives were taken first. Their share in the collection is about 1.3%.

SMILES	procasp7 counter	CHT block	CHT PAM	procasp3 activ	CHT act confirm	HEK293 MP dye	others
CCN1CCN(CCCNC(=O)c2ccc3c(c2)N(Cc2ccccc2)CCS3)CC1	-0.4	i	i	7.5	.	.
CCN(CC)CCNc1ccc(CO)c2sc3ccccc3c(=O)c12	-9.5	i	6.37*	8.1	44.1*	-48.6*
CCCN1CCN(CCCNC(=S)Nc2ccc3nc(N4CCN(CC)CC4)cc(C)c3c2)CC1	4.3	-6.66*	i	5.6	.	.	CHT inh conf=13.3%*;HEK293 CHT ctr=i
CCCCn1c(N)c(N(CC)C(=O)CN2C(=O)NC(C)(c3ccccc3)C2=O)c(=O)[nH]c1=O (stereo not given)	2.1	i	i	2.7	.	.
O=C(CCCOc1ccccc1)N1CCN(C(=O)c2ccco2)CC1	-2.4	i	i	3.2	.	.
COc1ccc(C(=O)N2CCC2)cc1S(=O)(=O)NCc1ccc(Cl)cc1	-5.9	.	.	3.9	.	.
O=C(CN1C(=O)NC(c2ccccc2)(c2ccccc2)C1=O)NCc1ccco1	-0.1	.	.	-0.8	.	.
CCCCN(CCCC)c1cn[nH]c(=O)c1Cl	-0.3	-6.58*	i	-0.6	.	.	CHT inh conf=66.3%*;HEK293 CHT ctr=i
CC(=O)[C@@H]1[C@@H](C)N(Cc2ccccc2)C(=O)N[C@H]1c1cccc(C(F)(F)F)c1	5.4	i	i	-2.7	.	.
CSCCC(NC(=O)c1ccccc1Cl)C(=O)OCC(=O)N1CCCC1=O (stereo not given)	2.5	i	i	2.3	.	.
OC(CNCC1COc2ccccc2O1)COc1ccccc1F (stereo not given)	6.2	i	i	0.8	.	.
Cc1c(C)c2cccnc2c2ncccc12	-3.7	.	.	2.5	.	.
CC(=O)Oc1ccc(N(C(C)=O)S(=O)(=O)c2cccs2)cc1	5.2	i	i	-8.8	.	.
O=c1cc(CSc2nc3cc(Cl)ccc3o2)nc2sccn12	7.4	-5.35*	i	1.1	.	.	CHT inh conf=50.6%*;HEK293 CHT ctr=i
CC(C)C[C@H](NC(=O)N1CC(=O)Nc2ccccc21)C(=O)N[C@@H](Cc1ccccc1)C(=O)O	-6.9	i	i	11.7	.	.
O=S(=O)(Nc1nc(-c2ccccc2)cs1)c1cccc(C(F)(F)F)c1	1.1	-7.68*	i	-3.3	.	.	CHT inh conf=51.0%*;HEK293 CHT ctr=i
CCn1c(N2CCN(S(=O)(=O)c3ccc(Cl)cc3)CC2)nc2ccccc21	4.8	-11.6*	i	-7.1	.	.	CHT inh conf=44.0%*;HEK293 CHT ctr=i
COc1cc(OC)c(-c2nc(-c3ccncc3)no2)cc1OC	-1.7	i	i	2.5	44.7*	-43.4*
CSc1ccccc1NC(=O)CN(C)Cc1ccc(Br)cc1	2.5	i	i	-10.7	.	.
Cc1ccc(Nc2nnc(-c3ccc(N4CCOCC4)c([N+](=O)[O-])c3)c3ccccc23)cc1	3.5	-5.39*	i	0.7	.	.	CHT inh conf=59.0%*;HEK293 CHT ctr=i
COCCNC(=O)/C(C#N)=C/c1c(N2CCN(C)CC2)nc2c(C)cccn2c1=O	-0.5	i	9.71*	1.8	66.5*	-56.3*
CC(NC(=O)C1CCCC1)c1ccc(Br)cc1 (stereo not given)	8.7	i	i	3.2	.	.
C=CC[C@@H](CC(=O)N[C@H](CO)Cc1ccccc1)C(=O)N[C@H](COC(=O)[C@@H](CC=C)Cc1ccc(F)cc1)Cc1c[nH]c2ccccc12	2.4	.	.	-5.0	.	.
CC(C)Oc1cccc(C(=O)C2CCCN(Cc3cccn3-c3ccccn3)C2)c1 (stereo not given)	-13.6	i	i	3.8	.	.
CCOC(=O)CNc1c(-c2ccc(O)cc2)nc2ccccn12	-3.8	i	i	2.7	55.7*	-43.9*
SMILES	procasp7 counter	CHT block	CHT PAM	procasp3 activ	CHT act confirm	HEK293 MP dye	others
COc1ccc(Cl)cc1C(=O)Nc1ccncc1	2.3	i	i	-0.3	59.9*	-42.1*
COc1ccc(CCN2C(=O)c3ccccc3NC2c2cc(Cl)c(O)c(OC)c2)cc1 (stereo not given)	2.0	i	8.28*	-11.0	24.0*	i
CC(C)CN1CCC(Oc2cccc(C(=O)NCCc3ccccc3)c2)CC1	11.2	-11.8*	i	7.5	.	.	CHT inh conf=21.0%*;HEK293 CHT ctr=i
CN(C)C1=NC[C@H](Cc2ccccc2)N1CCCCc1ccccc1	2.2	i	i	6.3	16.2*	i
Cc1ccc(-c2nn3c(C)nnc3s2)cc1NC(=O)c1cccnc1	4.8	i	8.27*	3.7	58.7*	-54.4*
CC[C@@H](C)C(NC(=O)OC(C)(C)C)c1cn([C@@H](CCCCNC(=O)OC(C)(C)C)C(=O)N2CCN(C(=O)OC(C)(C)C)CC2)nn1 (stereo not given in full)	1.9	-10.8*	i	2.7	.	.	CHT inh conf=i;HEK293 CHT ctr=i
Cc1cccc(OCC(=O)NC(=S)NNC(=O)c2ccncc2)c1	-30.4	i	i	-29.6	.	.
CCOC(=O)C1CCCN(CC(=O)Nc2nccs2)C1 (stereo not given)	1.3	i	i	-7.6	.	.
O=C(NCc1ccccn1)Nc1ccc(Br)cc1Cl	0.0	i	i	1.3	.	.
COCCN1Cc2cccc(C(=O)Nc3ccc(-c4nc5ccccc5[nH]4)cc3)c2C1=O	1.6	-8.26*	i	-6.7	.	.	CHT inh conf=i;HEK293 CHT ctr=i
Cc1ccccc1-c1nc(CN2CCC(C(=O)NCCCN3CCOCC3)CC2)c(C)o1	4.2	i	i	9.4	40.1*	-25.9*
CCN1CCN(c2cc(C)c3cc(NC(=S)NCCN(C)C)ccc3n2)CC1	-8.2	i	i	-0.9	.	.
C[C@@H](NC(=O)[C@@H]1Cc2ccccc2CN1)C(=O)Nc1ccc2c(c1)OCCO2	-1.7	i	i	1.1	.	.
Cn1c2ccccc2n2c(=O)cc(-c3ccccc3)c(C#N)c12	10.5	i	i	7.6	.	.
CC1CCC(NC(=O)Cn2c3c(c(-c4ccccc4Cl)cc2=O)CCC3)CC1 (stereo not given)	-7.5	-6.81*	i	-2.6	.	.	CHT inh conf=45.6%*;HEK293 CHT ctr=i
Cc1ccccc1C[n+]1cccc2ccccc21	1.6	i	7.01*	0.8	52.4*	-42.1*
O=C(C[C@H]1C[C@H](C(=O)N2CCCCC2)[C@@]2(CCc3ccccc3)c3[nH]c4cc(-c5ccco5)ccc4c3CCN2C1=O)NCc1cccc(C(F)(F)F)c1	-7.4	.	.	-4.7	.	.
COC(=O)[C@@H]1[C@@H](C)N(Cc2ccccc2)C(=O)N[C@H]1c1cccc(C(F)(F)F)c1	3.2	i	9.4*	-4.6	-2.8	i
Cc1ccn2c(=O)nc(SCC(=O)NCc3ccccc3Cl)nc2c1	11.4	i	i	-8.9	.	.
